From PubChem
Shown are actives, neighbours in structure and some others; about 1.8% of the full set was active somewhere.
APJ antagonist: APJ receptor antagonism | 0.32% of 330,000 active | P35414 | CHO-K1 APJ beta-arrestin complementation, luminescence | inhibition, % at 20 µM;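 active = inhibition above about 40% at 20 µM, limit read from the data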;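 also: cells challenged with 10 nM apelin-13 agonist together with compound; plate controls were apelin-13 plus DMSO wells for no effect and DMSO wells lacking apelin-13 for full effect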
CCR6 antagonist: CCR6 (human) receptor antagonism; P51684; CHO-K1 CCR6 PathHunter beta-arrestin, luminescence, CCL20-stimulated; inhibition, % at 20 µM; 0.49% of 340,000 active; AID 493098;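 active = compounds whose inhibition of the agonist-driven luminescence signal at 20 µM reaches about 50%, limit read from the data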;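 also: cells stimulated with CCL20 at 14 nM final; plate controls were DMSO with CCL20 for no effect and DMSO without agonist for full effect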
Target sequence (P51684 whole entry, looked up): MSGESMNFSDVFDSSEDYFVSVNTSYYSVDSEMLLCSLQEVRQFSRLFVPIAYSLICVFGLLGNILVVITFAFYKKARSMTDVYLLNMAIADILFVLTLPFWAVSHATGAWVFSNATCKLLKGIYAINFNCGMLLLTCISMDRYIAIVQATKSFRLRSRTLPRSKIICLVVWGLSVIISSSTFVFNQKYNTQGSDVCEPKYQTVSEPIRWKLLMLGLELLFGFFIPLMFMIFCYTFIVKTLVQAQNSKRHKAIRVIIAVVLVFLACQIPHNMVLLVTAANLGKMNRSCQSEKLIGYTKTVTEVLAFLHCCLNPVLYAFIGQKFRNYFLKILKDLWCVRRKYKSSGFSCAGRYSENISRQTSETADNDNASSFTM
CXCR6 inh: CXCR6 (human) receptor inhibition. O00574. CHO-K1 PathHunter CXCR6 beta-arrestin, luminescence. inhibition, % at 20 µM. 0.36% of 360,000 active. AID 602244; in the data active = inhibition above about 34%, passing the limit was not always enough;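 also: antagonist mode with CXCL16 agonist at 10 nM final; 0% = 10 nM CXCL16 with DMSO and 100% = unstimulated wells without agonist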
EBI2 block: blocks human EBI2 receptor beta-arrestin signaling; P32249; EBI2 beta-arrestin recruitment, luminescence, 7a,25-OHC stimulated; inhibition, % at 5 µM; 0.81% of 360,000 active; AID 651636; in the data active = inhibition above about 38%;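 also: enzyme fragment complementation signal reports receptor beta-arrestin coupling in cells; 0% = agonist plus DMSO wells and 100% = wells without agonist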
APJ ag: APJ receptor agonism. 0.11% of 330,000 active. activation, % at 20 µM. P35414. CHO-K1 APJ PathHunter beta-arrestin, luminescence; 0% DMSO wells, 100% apelin;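 active = activation more than six SD over the plate average, tested at 20 µM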;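 also: 0% = DMSO alone and 100% = apelin-13 at 10 nM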
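Assay system: engineered CHO-K1 APJ arrestin reporter cells; Amount: 1000 CHO-K1 reporter cells seeded per well; Dosing: one dose, 20 µM compound, 1% DMSO; Times: compound stimulation 90 min at 25 °C, detection 60 min; Measured by: luminescent beta-gal fragment complementation, chemiluminescent substrate; Read-out: APJ–arrestin association signal; Controls: DMSO vs Apelin-13 10 nM.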
B2AR ag: activates human beta-2 adrenergic receptor causing internalization; P07550; Am2.2-beta2AR cells, FAP receptor internalization, flow cytometry; response, % (concentration not given with the values); 0.43% of 340,000 active;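 active = response above a set limit, near 3 SD of response in nonfluorescent compounds, cut at about 42% in these data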
B2AR ag CP1: human beta-2 adrenergic receptor agonism, cherry pick | AID 540358 | percent response (surface receptor), % at 10 µM | 25% of 1,100 active | Am2.2-beta2AR cells, FAP surface receptor, flow cytometry; hits give low values | shares compounds with B2AR ag;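 active = surface receptor percent response at or below 58%, roughly 3 SD from nonfluorescent compounds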
B2AR FAP counter: counter-screen for beta-2AR agonists: fluorescence in Am2.2 cells | shares compounds with B2AR ag | FAP fluorogen flow cytometry, fluorescence counterscreen; hits give low values | calls only at 10 µM | 1,100 tested, under 10 active;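 active = percent response below a set limit in fluorescence channel 1 and below 50% in channel 8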
Active calls of the source: *; i = inactive; / = not tested or not shown; ! = not confirmed by another sample.

SMILES	APJ antagonist	CCR6 antagonist	CXCR6 inh	EBI2 block	APJ ag	B2AR ag	B2AR ag CP1	B2AR FAP counter
Cc1ccc(OCC(O)Cn2c(=N)n(Cc3ccccc3)c3ccccc32)cc1 (centres undefined)	2	2	-12	9	2	55*	17*	i
COc1ccc(N(CC(=O)NCCSc2ccccn2)S(=O)(=O)c2ccccc2)c(OC)c1	-1	8	1	-4	4	7	/	/
Cc1c(CN2CCC(CO)(Cc3cccc(C(F)(F)F)c3)CC2)c2ccccc2n1C	9	28	-7	4	-4	46*	97	i
CCc1nc(NC(=O)c2sc(C)nc2C)sc1C(=O)OC	-7	8	5	-2	-3	-3	/	/
NC(=S)n1[nH]c(-c2ccc([N+](=O)[O-])cc2)c(N=Nc2ccc(Cl)cc2)c1=O	/	45	24	26	/	2	103	i
O=C(NC(=S)N1CCCCC1CO)c1cc(Br)ccc1Cl (centres undefined)	25	29	12	-6	-7	-4	/	/
CNc1cncc(-c2ccc(F)cc2F)n1	/	/	-4	-5	/	/	/	/
Cc1ccc2c(c1)C(=O)C(=O)N2CCCOc1ccccc1C	29	25	19	10	-6	42*	91	i
CC(C)N1C(=O)/C(=C/c2nc3ccccc3c(=O)n2-c2ccccc2)c2ccccc21	31	11	13	56*	-1	47*	82	i
Cc1cc(O)c(C(C[N+](=O)[O-])c2ccc(Cl)cc2)c(=O)o1 (centres undefined)	0	-23	-1	-16	1	9	/	/
O=C(CSc1nc2ccccc2n1CCc1ccccc1)c1ccc(O)c(O)c1	/	28	-1	-2	/	-7	/	/
O=C(CN1C(=O)CCC1=O)Nc1nc(-c2nc3ccccc3s2)cs1	-48	-14	-5	1	-1	103*	9.2*	i
CNc1nc(-c2c(C)[nH]c3ccc(OC)cc23)cs1	-18	-4	-2	-5	-1	60*	94	i
Cc1ccc(C(=O)NCCNC(=O)c2ccc(C)nc2)cc1	9	2	2	-9	1	61*	115	i
CCOc1ccc(C(=O)Nc2ccc(S(=O)(=O)N3CCN(C)CC3)cc2)cc1	5	3	1	-1	1	6	/	/
CN(CC(=O)N1CCN(c2ccccn2)CC1)S(=O)(=O)c1ccccc1	1	-9	-2	-5	-2	51*	59	i
Cc1cccc(OCC(=O)N2CCN(S(C)(=O)=O)CC2)c1	-5	-4	-10	1	2	-3	/	/
O=C(CN(c1cccc([N+](=O)[O-])c1)S(=O)(=O)c1ccccc1)N1CCCCC1	16	0	5	2	-3	18	/	/
COc1ccccc1N1CCN(C(=O)CN(C)S(=O)(=O)c2ccc(C)cc2)CC1	/	/	-3	-1	/	/	47*	i
CCCCNC(=O)O[C@@H]1C[C@H]2CCCC(=O)N3CC[C@@H](C1)[C@@H]23	1	-4	4	-5	-3	-5	/	/
Cc1ccc(-c2csc3ncnc(SCC(=O)Nc4nnc(C)s4)c23)cc1	-15	8	9	12	-2	-2	/	/
CCOC(=O)C1CCN(C(=O)COC(=O)COc2ccc(Cl)cc2)CC1	-3	11	-2	1	0	-3	/	/
COc1ccc2nc(NC(=O)CS(=O)(=O)c3ccc(C)cc3)sc2c1	8	8	0	4	3	3	/	/
Cc1ccc2c(c1)C(=O)N(CCCCO)C2=O	2	13	-3	-6	1	84*	100	i
Cc1noc(C)c1S(=O)(=O)N1CCCC(C(=O)N2CCC(C)CC2)C1 (centres undefined)	6	-5	-7	-11	-3	49*	120	i
